Activity calls are given as the source filed them. The rule behind the calls is not given here.
Columns and labels:
Cavia porcellus [1] = assay: Bronchospasmolytic activity in histamine aerosol-induced Dunkin-Hartley guinea pig assessed as survival at 50 mg/kg, po pretreated for 1 hr followed by histamine aerosol-challenge relative to control; assay type: functional
Procedure, shortened: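 Male Dunkin Hartley guinea pigs (250 ± 30 g), 4 per group, fasted overnight. Each animal was given test drug, theophylline or vehicle at 50 mg/kg by mouth in CMC + distilled water, 1 h before challenge. It was then exposed singly in a histamine chamber to 5 ml of 1% histamine aerosolised over 1 min. Onset, jerk duration, severity and death or survival were recorded. Survival is given as % of the group.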

Cavia porcellus [2] = assay: Bronchospasmolytic activity in histamine aerosol-induced Dunkin-Hartley guinea pig assessed as duration of jerks at 50 mg/kg, po pretreated for 1 hr followed by histamine aerosol-challenge (reference value: 172 +/- 4 seconds); assay type: functional
Homo sapiens [3] = species on record: Homo sapiens; assay: Selectivity ratio of Ki for human recombinant adenosine A3 receptor to Ki for human recombinant adenosine A2A receptor
Homo sapiens [4] = species on record: Homo sapiens; assay: Selectivity ratio of Ki for human recombinant adenosine A2B receptor to Ki for human recombinant adenosine A2A receptor
Adenosine receptor A3 = target: T1, Adenosine receptor A3 (Homo sapiens, UniProt P0DMS8); assay: Displacement of [3H]-HEMADO from human recombinant adenosine A3 receptor expressed in CHO cell membranes after 3 hrs by microbeta counting analysis
T1 sequence (P0DMS8 whole entry): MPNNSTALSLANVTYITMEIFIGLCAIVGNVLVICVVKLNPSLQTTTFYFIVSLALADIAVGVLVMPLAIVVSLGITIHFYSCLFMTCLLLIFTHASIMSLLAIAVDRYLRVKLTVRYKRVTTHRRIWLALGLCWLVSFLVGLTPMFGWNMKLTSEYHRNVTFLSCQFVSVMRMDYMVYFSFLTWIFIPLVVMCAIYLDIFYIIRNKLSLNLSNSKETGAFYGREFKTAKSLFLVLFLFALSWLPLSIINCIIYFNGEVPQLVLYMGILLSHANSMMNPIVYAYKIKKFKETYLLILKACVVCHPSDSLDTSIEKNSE
Procedure, shortened: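 Human A3 receptor in stably transfected CHO cell membranes (10-50 µg protein), resuspended in 50 mM Tris/HCl, 10 mM MgCl2, 1 mM EDTA, pH 8.25. Incubated with [3H]HEMADO (1 nM) for 3 h at 25 °C, then filtered, washed and scintillation counted. Nonspecific binding was defined with R-PIA. Ki came from non-linear curve fitting; geometric means of 3–5 experiments.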

Adenosine receptor A2b = target: T2, Adenosine receptor A2b (Homo sapiens, UniProt P29275); assay: Binding affinity to human recombinant adenosine A2B receptor expressed in CHO cell membranes assessed as inhibition of NECA-stimulated adenylyl cyclase activity after 20 mins
T2 sequence (P29275 whole entry): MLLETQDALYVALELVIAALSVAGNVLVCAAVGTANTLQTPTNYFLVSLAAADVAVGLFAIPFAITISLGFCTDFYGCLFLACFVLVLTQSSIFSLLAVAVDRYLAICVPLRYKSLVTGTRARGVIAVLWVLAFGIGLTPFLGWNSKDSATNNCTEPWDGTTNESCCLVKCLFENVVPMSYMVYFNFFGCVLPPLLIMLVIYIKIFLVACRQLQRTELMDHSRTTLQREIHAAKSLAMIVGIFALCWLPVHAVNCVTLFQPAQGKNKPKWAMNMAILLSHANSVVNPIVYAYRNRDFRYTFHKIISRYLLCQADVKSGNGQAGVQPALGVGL
Procedure, shortened: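 Membranes from CHO cells stably expressing the human A2B receptor, prepared fresh by one 54,000 g spin and used immediately in 50 mM Tris/HCl pH 7.4. Concentration-dependent inhibition of NECA-stimulated adenylyl cyclase was measured with about 150,000 cpm [α-32P]ATP for 20 min. Ki was calculated from IC50 with the Cheng–Prusoff equation. Geometric means of 3–5 experiments.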

Adenosine receptor A1 = target: T3, Adenosine receptor A1 (Homo sapiens, UniProt P30542); assay: Displacement of [3H]-CCPA from human recombinant adenosine A1 receptor expressed in CHO cell membranes after 3 hrs by microbeta counting analysis
T3 sequence (P30542 whole entry): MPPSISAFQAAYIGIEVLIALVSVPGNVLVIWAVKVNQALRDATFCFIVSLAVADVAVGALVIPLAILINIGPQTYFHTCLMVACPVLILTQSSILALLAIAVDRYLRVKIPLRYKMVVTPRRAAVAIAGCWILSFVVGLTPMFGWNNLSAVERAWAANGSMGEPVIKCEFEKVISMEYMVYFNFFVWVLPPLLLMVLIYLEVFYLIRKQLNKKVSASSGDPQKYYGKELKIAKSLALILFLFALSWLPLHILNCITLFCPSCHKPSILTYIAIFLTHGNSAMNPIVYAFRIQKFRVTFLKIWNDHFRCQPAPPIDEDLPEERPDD
Procedure, shortened: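 Human A1 receptor stably expressed in CHO cells. Crude membranes (10-50 µg protein) in 50 mM Tris/HCl pH 7.4 were incubated with [3H]CCPA (1 nM) for 3 h at 25 °C, then filtered, washed with ice-cold buffer and counted by scintillation. Nonspecific binding was defined with theophylline. Ki came from non-linear curve fitting; geometric means of 3–5 experiments.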

Cavia porcellus [5] = assay: Bronchospasmolytic activity in histamine aerosol-induced Dunkin-Hartley guinea pig assessed as time required for onset of bronchospasm at 50 mg/kg, po pretreated for 1 hr followed by histamine aerosol-challenge (reference value: 67 +/- 2 seconds); assay type: functional
Adenosine receptor A2a = Adenosine receptor A2a (Homo sapiens, UniProt P29274); assay: Displacement of [3H]-NECA from human recombinant adenosine A2A receptor expressed in CHO cell membranes after 3 hrs by microbeta counting analysis
Procedure, shortened: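 Crude membranes (10-50 µg protein) from CHO cells stably expressing the human A2A receptor, in 50 mM Tris/HCl pH 7.4. Incubated with [3H]NECA (10 nM) for 3 h at 25 °C, then filtered, washed with ice-cold buffer and scintillation counted. Nonspecific binding was defined with R-PIA. Ki came from non-linear curve fitting; geometric means of 3–5 experiments.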

Homo sapiens [6] = species on record: Homo sapiens; assay: Selectivity ratio of Ki for human recombinant adenosine A1 receptor to Ki for human recombinant adenosine A2A receptor
Cavia porcellus [7] = assay: Bronchospasmolytic activity in histamine aerosol-induced Dunkin-Hartley guinea pig assessed as severity of bronchospasm at 50 mg/kg, po pretreated for 1 hr followed by histamine aerosol-challenge; assay type: functional, organism-based; design: dose 50 mg/kg

Sequence of Adenosine receptor A2a (P29274 whole entry): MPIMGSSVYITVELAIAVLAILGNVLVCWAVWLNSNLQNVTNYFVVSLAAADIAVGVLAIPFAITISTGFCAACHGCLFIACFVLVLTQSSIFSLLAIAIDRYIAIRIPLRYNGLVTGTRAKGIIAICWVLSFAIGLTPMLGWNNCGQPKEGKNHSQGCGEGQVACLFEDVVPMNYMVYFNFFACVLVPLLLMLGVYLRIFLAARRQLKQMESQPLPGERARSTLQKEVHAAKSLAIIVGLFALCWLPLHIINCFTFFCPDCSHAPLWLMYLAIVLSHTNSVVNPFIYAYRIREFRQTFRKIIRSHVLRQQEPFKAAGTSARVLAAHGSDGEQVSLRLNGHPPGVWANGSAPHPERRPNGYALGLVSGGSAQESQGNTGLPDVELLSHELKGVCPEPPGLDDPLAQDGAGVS

Row | Compound | survival at 50 mg/kg (Cavia porcellus [1]) [%] | Time (Cavia porcellus [2]) [s] | Ratio Ki (Homo sapiens [3]) | Ratio Ki (Homo sapiens [4]) | Ki (Adenosine receptor A3) [µM] | Ki (Adenosine receptor A2b) [µM] | Ki (Adenosine receptor A1) [µM] | Time (Cavia porcellus [5]) [s] | Ki (Adenosine receptor A2a) [µM] | Ratio Ki (Homo sapiens [6]) | Activity (Cavia porcellus [7])
1 | Cn1c(=O)c2[nH]c(-c3ccc(OCCCn4ccnc4)cc3)nc2n(C)c1=O | 75 | 71 | 54 | 25 | 2.27 | 1.05 | 0.89 | 108 | 0.042 | 21 | 
2 | CCN(CC)CCOc1ccc(-c2nc3c([nH]2)c(=O)n(C)c(=O)n3C)cc1 | 75 | 49 | 27 | 10 | 6.82 | 2.59 | 1.59 | 115 | 0.25 | 6.4 | 
3 | Cn1c(=O)c2[nH]c(-c3ccc(OC4CCCC4)cc3)nc2n(C)c1=O | 50 | 35 | > 420 | 14 | > 10 | 1 | > 30 | 72 | 0.072 | > 420 | 
4 | Cn1c(=O)c2[nH]c(Cc3ccc(OCCCN4CCC5(CC4)OCCO5)cc3)nc2n(C)c1=O | 50 | 23 | > 3.7 | > 1.2 | > 30 | > 10 | > 30 | 73 | 8.09 | > 3.7 | 
5 | Cn1c(=O)c2[nH]c(-c3ccc(OCCCCl)cc3)nc2n(C)c1=O | 100 | 30 | > 670 | > 220 | > 30 | > 10 | > 10 | 114 | 0.045 | > 220 | 
6 | Cn1c(=O)c2[nH]c(-c3ccc(OCCN4CCOCC4)cc3)nc2n(C)c1=O | 100 | 45 | 8.8 | 4.3 | 2.74 | 1.34 | 2.58 | 104 | 0.31 | 8.3 | 
7 | Cn1c(=O)c2[nH]c(Cc3ccc(OCCCCl)cc3)nc2n(C)c1=O | 50 | 44 |  |  | > 30 | > 10 | > 30 | 75 | > 10 |  | 
8 | Cn1c(=O)c2[nH]c(Cc3ccc(OCCCn4ccnc4)cc3)nc2n(C)c1=O | 50 |  | > 9.5 | > 3.2 | > 30 | > 10 | > 30 | 83 | 3.17 | > 9.5 | 
9 | Cn1c(=O)c2[nH]c(-c3ccc(OCCCN4CCN(Cc5ccccc5Cl)CC4)cc3)nc2n(C)c1=O | 100 |  | 57 | 1.4 | 6.89 | 0.17 | 1.85 | 109 | 0.12 | 15 | Active
10 | Cn1c(=O)c2[nH]c(-c3ccc(OCCN4CCCC4)cc3)nc2n(C)c1=O | 100 | 32 | 23 | 9.9 | 4.6 | 1.97 | 1.2 | 111 | 0.2 | 6 | 
11 | Cn1c(=O)c2[nH]c(Cc3ccc(OCCCN4CCOCC4)cc3)nc2n(C)c1=O | 100 |  |  |  | > 30 | > 10 | > 30 | 108 | > 10 |  | 
12 | Cn1c(=O)c2[nH]c(-c3ccc(OCCC4CCNCC4)cc3)nc2n(C)c1=O | 75 | 22 | 22 | 10 | 6.51 | 2.9 | 1.33 | 121 | 0.29 | 4.6 | 
13 | Cn1c(=O)c2nc[nH]c2n(C)c1=O.O [THEOPHYLLINE] | 100 | 89 |  |  |  |  |  | 92 |  |  | 
14 | CN(C)CCOc1ccc(-c2nc3c([nH]2)c(=O)n(C)c(=O)n3C)cc1 | 100 | 39 | 24 | 12 | 9.38 | 4.95 | 1.82 | 111 | 0.4 | 4.6 | 

From ChEMBL document CHEMBL3120062, “Novel 8-(p-substituted-phenyl/benzyl)xanthines with selectivity for the A2A adenosine receptor possess bronchospasmolytic activity” (Eur J Med Chem, 2014)
